In data set [1] the target is T1, Integrin alpha-IIb/beta-3 (Homo sapiens, UniProt P05106+P08514). Nature of the data set: Agonist activity at alpha2bbeta3 in human K562 cells assessed as increase in cell adhesion to fibrinogen pre-incubated for 30 mins and further incubated for 1 hr in presence of alpha2bbeta3 antagonist Tirofiban by nitrophenyl-N-acetyl-beta-D-glucosaminide substrate based chromogenic assay. The note with it: time 90.0 min.

The target of data set [2] is T2, Integrin alpha-V/beta-5 (Homo sapiens, UniProt P06756+P18084). Nature of the data set: Antagonist activity at alphaVbeta5 in human MCF7 cells assessed as reduction in cell adhesion to fibrinogen pre-incubated for 30 mins before fibrinogen and further incubated for 1 hr by nitrophenyl-N-acetyl-beta-D-glucosaminide substrate based chromogenic assay. Put shortly:
(§1)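 Compound or methanol vehicle pre-incubated with cells for 30 min at room temperature. Cells then plated on wells coated overnight at 4 °C with fibronectin 10 µg/mL (SK-MEL-24, K562, HT-29) or fibrinogen 10 µg/mL (MCF7, HEL). Seeding was 50,000 cells/well, or 100000 for HEL. Adhesion ran 1 h at room temperature. Wells washed with 1% BSA/PBS. Quadruplicate, at least three repeats.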

Data set [3] concerns the target T3, Integrin alpha-5/beta-1 (Homo sapiens, UniProt P05556+P08648). The experiment in a line: Inhibition of fibronectin binding to alpha5beta1 isolated from human K562 cells incubated for 1 hr by […] competitive solid-phase binding assay. Format: tissue-based. Put shortly: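 Plates coated overnight at 4 °C in carbonate buffer pH 9.6 with fibronectin 0.5 µg/mL (αvβ3, αvβ6, α5β1), fibrinogen 10 µg/mL (αIIbβ3, αvβ5) or ICAM-1 (αLβ2). Blocked 1 h in buffer containing Ca/Mg/Mn 1 mM each and 1% BSA. Purified integrin (3–10 µg/mL) incubated with compound (10⁻⁴–10⁻¹⁰ M) 1 h at room temperature. Bound integrin detected with primary antibody then AlexaFluor488 secondary, Ex485/Em535. Duplicate, at least three repeats.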

Data set [4] deals with T3, Integrin alpha-5/beta-1. Nature of the data set: Agonist activity at alpha5beta1 in human K562 cells assessed as increase in cell adhesion to fibronectin pre-incubated for 30 mins and further incubated for 1 hr by nitrophenyl-N-acetyl-beta-D-glucosaminide substrate based chromogenic assay. To be noted: filed as agonist, time 90.0 min. The method, boiled down: (§2)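 Compound or methanol vehicle pre-incubated with cells for 30 min at room temperature. Cells then plated on wells coated overnight at 4 °C with fibronectin 10 µg/mL (SK-MEL-24, K562, HT-29) or fibrinogen 10 µg/mL (MCF7, HEL). Seeding was 50,000 cells/well, or 100000 for HEL. Adhesion ran 1 h at room temperature. Wells washed with 1% BSA/PBS. Adherent cells read by hexosaminidase substrate, absorbance 405 nm. Quadruplicate, at least three repeats.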

In a further data set the test system is SK-MEL-24. The experiment in a line: Toxicity in human SK-MEL-24 cells assessed as induction of cell necrosis and/or apoptosis incubated for 3 hrs by annexin V-PE and 7-AAD staining based by flow cytometry. To be noted: sk-mel-24, 3 h. Put shortly:
(§3)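 After 3 h incubation, cells resuspended in complete medium and stained with annexin V-PE/7-AAD reagent for 20 min at room temperature in the dark. Flow cytometry sorted cells into viable, early apoptotic and late apoptotic/necrotic populations.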
(A flow cytometer gives signals particle by particle.)

Data set [5] addresses T3, Integrin alpha-5/beta-1. Nature of the data set: Agonist activity at alpha5beta1 in human K562 cells assessed as assessed as increase in ERK1/2 phosphorylation at 1 to 100 nM by Western blot analysis. Type of data set: cell-based. The note with it: filed as agonist, dose 1-100 nM. Background: Immunoblotting shows a protein as a band on a membrane.
In data set [6] the target is Integrin alpha-L/beta-2 (LFA-1) (Homo sapiens, UniProt P05107+P20701). The experiment in a line: Antagonist activity at alphaLbeta2 in human Jurkat E6.1 cells assessed as reduction in cell adhesion to ICAM1 pre-incubated for 30 mins before ICAM1 and further incubated for 30 mins by […]. Type of data set: cell-based. Put shortly:
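Jurkat E6.1 cells labelled with CellTracker green CMFDA (12.5 µM, 30 min, 37 °C), washed, then pre-incubated 30 min at 37 °C with compound or methanol. Plated at 500,000/well on VCAM-1 (α4β1) or ICAM-1 (αLβ2) coated wells (5 µg/mL) for 30 min at 37 °C. Cells lysed in 0.5% Triton X-100; fluorescence read Ex485/Em535. Quadruplicate, at least three repeats.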

Data set [7] deals with T1, Integrin alpha-IIb/beta-3. Nature of the data set: Agonist activity at alpha2bbeta3 in human HEL cells assessed as increase in cell adhesion to fibrinogen pre-incubated for 30 mins before fibrinogen and further incubated for 1 hr by nitrophenyl-N-acetyl-beta-D-glucosaminide substrate based chromogenic assay. Put shortly: as §1
The target in another data set is Integrin alpha-V/beta-3 (Homo sapiens, UniProt P05106+P06756). Nature of the data set: Inhibition of fibronectin binding to human recombinant alphaVbeta3 expressed in HEK293 cells incubated for 1 hr by […] competitive solid-phase binding assay. Type of data set: cell-based.
For a further data set, the system named is MCF7. Nature of the data set: Toxicity in human MCF7 cells assessed as induction of cell necrosis and/or apoptosis incubated for 3 hrs by annexin V-PE and 7-AAD staining based by flow cytometry. The note with it: mcf7, 3 h. The method, boiled down:
as §3

In a further data set the test system is HT-29. Nature of the data set: Toxicity in human HT-29 cells assessed as induction of cell necrosis and/or apoptosis incubated for 3 hrs by annexin V-PE and 7-AAD staining based by flow cytometry. The note with it: ht-29, 3 h. The method, boiled down: as §3
The target of data set [8] is T4, Integrin alpha-V/beta-6 (Homo sapiens, UniProt P06756+P18564). Nature of the data set: Antagonist activity at alphaVbeta6 in human HT-29 cells assessed as reduction in cell adhesion to fibronectin pre-incubated for 30 mins before fibronectin and further incubated for 1 hr by nitrophenyl-N-acetyl-beta-D-glucosaminide substrate based chromogenic assay. The method, boiled down: as §1

In another data set the target is Integrin alpha-4/beta-1 (Homo sapiens, UniProt P05556+P13612). The experiment in a line: Antagonist activity at alpha4beta1 in human Jurkat E6.1 cells assessed as reduction in cell adhesion to VCAM1 pre-incubated for 30 mins before VCAM1 and further incubated for 30 mins by […]. Format: cell-based.
Data set [9] has as its target T2, Integrin alpha-V/beta-5. The experiment in a line: Inhibition of fibrinogen binding to alphaVbeta5 isolated form human mCf7 cells incubated for 1 hr by […] competitive solid-phase binding assay.
Data set [10] concerns the target T2, Integrin alpha-V/beta-5. Nature of the data set: Agonist activity at alphaVbeta5 in human MCF7 cells assessed as increase in cell adhesion to fibrinogen pre-incubated for 30 mins before fibrinogen and further incubated for 1 hr by nitrophenyl-N-acetyl-beta-D-glucosaminide substrate based chromogenic assay. Put shortly:
as §2

Data set [11] has as its target T1, Integrin alpha-IIb/beta-3. The experiment in a line: Antagonist activity at alpha2bbeta3 in human HEL cells assessed as reduction in cell adhesion to fibrinogen pre-incubated for 30 mins before fibrinogen and further incubated for 1 hr by nitrophenyl-N-acetyl-beta-D-glucosaminide substrate based chromogenic assay. Put shortly:
as §1

The subject of the next data set is K562. Nature of the data set: Toxicity in human K562 cells assessed as induction of cell necrosis and/or apoptosis incubated for 3 hrs by annexin V-PE and 7-AAD staining based by flow cytometry. The note with it: k562, 3 h. Put shortly: as §3
In the next data set the test system is HEL. The experiment in a line: Toxicity in human HEL cells assessed as induction of cell necrosis and/or apoptosis incubated for 3 hrs by annexin V-PE and 7-AAD staining based by flow cytometry. Put shortly:
as §3

Data set [12] deals with T4, Integrin alpha-V/beta-6. The experiment in a line: Agonist activity at alphaVbeta6 in human HT-29 cells assessed as increase in cell adhesion to fibronectin pre-incubated for 30 mins before fibronectin and further incubated for 1 hr by nitrophenyl-N-acetyl-beta-D-glucosaminide substrate based chromogenic assay. Put shortly:
as §2

The target in data set [13] is T3, Integrin alpha-5/beta-1. Nature of the data set: Agonist activity at alpha5beta1 in human K562 cells assessed as increase in cell adhesion to fibronectin pre-incubated for 30 mins before fibronectin and further incubated for 1 hr by nitrophenyl-N-acetyl-beta-D-glucosaminide substrate based chromogenic assay. Put shortly: as §2

The source made the active and inactive calls. The rule behind the calls is not given here.

For orientation: IC50 means the concentration that gives 50% inhibition. A word on the EC50: it is the midpoint of the concentration-response curve.

Turning to `Nc1ccc(CNC(=O)N2C(=O)CC2CC(=O)O)cc1.O=C(O)C(F)(F)F` (stereo not given), the outcome (in [1] (filed as agonist); at Integrin alpha-5/beta-1 [5]) was Active. For the same compound, the IC50 at Integrin alpha-V/beta-5 [2] is over 5000 nM; on Integrin alpha-5/beta-1 [3], 9.7 nM; in data set [6] it was 0.39 nM; at Integrin alpha-V/beta-3 it was 9.9 nM; on Integrin alpha-V/beta-6 [8] it was over 5000 nM; at Integrin alpha-4/beta-1, 574 nM. The 50% inhibitory concentration (IC50) at Integrin alpha-V/beta-5 [9] was over 1000 nM; in data set [11] it was over 5000 nM. Moreover, the Activity entry on Integrin alpha-5/beta-1 [4] is “Dose-dependent effect”; with SK-MEL-24, “Non-Toxic”; with MCF7 it was “Non-Toxic”; with HT-29, “Non-Toxic”; with K562 it was “Non-Toxic”; with HEL, “Non-Toxic”. Further, the EC50 in data set [7] is over 5000 nM; on Integrin alpha-V/beta-5 [10], over 5000 nM; at Integrin alpha-V/beta-6 [12], over 5000 nM; at Integrin alpha-5/beta-1 [13] it was 44.5 nM.

Turning to `Cc1ccccc1NC(=O)N1C(=O)CC1CC(=O)NCC(=O)O` (stereo not given), the outcome in data set [1] (filed as agonist) was Active. Moreover, the IC50 is over 5000 nM at Integrin alpha-V/beta-5 [2]; 52 nM at Integrin alpha-5/beta-1 [3]; over 5000 nM in data set [6]; over 1000 nM on Integrin alpha-V/beta-3; over 5000 nM at Integrin alpha-V/beta-6 [8]; over 5000 nM at Integrin alpha-4/beta-1. In addition, the IC50 at Integrin alpha-V/beta-5 [9] was over 1000 nM; in [11], over 5000 nM. The Activity result at Integrin alpha-5/beta-1 [4] is “Dose-dependent effect”; in the data set with SK-MEL-24, “Non-Toxic”; at Integrin alpha-5/beta-1 [5], “Dose-dependent effect”; with MCF7 it was “Non-Toxic”; with HT-29, “Non-Toxic”; in the data set on K562, “Non-Toxic”. In addition, the Activity entry in the data set with HEL is reported as “Non-Toxic”. Also, the EC50 was over 5000 nM in [7], over 5000 nM at Integrin alpha-V/beta-5 [10], over 5000 nM on Integrin alpha-V/beta-6 [12] and 9.9 nM on Integrin alpha-5/beta-1 [13].

Regarding `NCc1ccc(NC(=O)N2C(=O)CC2CC(=O)NCCC(=O)O)cc1.O=C(O)C(F)(F)F` (stereo not given), the result in data set [1] was inactive. Also, the IC50 on Integrin alpha-V/beta-5 [2] was over 5000 nM; at Integrin alpha-5/beta-1 [3], 5.5 nM; in data set [6], over 5000 nM; on Integrin alpha-V/beta-3 it was over 1000 nM; on Integrin alpha-V/beta-6 [8], over 5000 nM; at Integrin alpha-4/beta-1, over 5000 nM. Also, the concentration for half-maximal inhibition (IC50) at Integrin alpha-V/beta-5 [9] was over 1000 nM; in data set [11] it was 1560 nM. Moreover, the Activity entry at Integrin alpha-5/beta-1 [4] is “Dose-dependent effect”; in the data set on SK-MEL-24 it was “Non-Toxic”; at Integrin alpha-5/beta-1 [5], “Dose-dependent effect”; in the data set with MCF7, “Non-Toxic”; in the data set on HT-29, “Non-Toxic”; with K562, “Non-Toxic”. In addition, the Activity result with HEL is listed as “Non-Toxic”. For the same compound, the EC50 was 1560 nM in data set [7], over 5000 nM on Integrin alpha-V/beta-5 [10], over 5000 nM on Integrin alpha-V/beta-6 [12] and 6.7 nM on Integrin alpha-5/beta-1 [13].

Values taken from ChEMBL document CHEMBL4680084, “New β-Lactam Derivatives Modulate Cell Adhesion and Signaling Mediated by RGD-Binding and Leukocyte Integrins” (J Med Chem, 2016).
